Reference: ChEMBL document CHEMBL4350970, “Rational Design of 5-(4-(Isopropylsulfonyl)phenyl)-3-(3-(4-((methylamino)methyl)phenyl)isoxazol-5-yl)pyrazin-2-amine (VX-970, M6620): Optimization of Intra- and Intermolecular Polar Interactions of a New Ataxia Telangiectasia Mutated and Rad3-Related (ATR) Kinase Inhibitor” (J Med Chem, 2019)
≈ marks a conversion by molar mass, not a printed value. Calls of active or inactive are those of the source. No cut-off for these calls is given here.

What was measured:
HCT-116 [1] = assay: Potentiation of cisplatin-induced antiproliferative activity against human HCT116 cells assessed as reduction in cell viability at 500 nM measured after 96 hrs by MTS assay; type: functional, cell-based
Procedure, shortened: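 HCT116 cells from ATCC, exponentially growing, plated and left to adhere overnight. Compound and cisplatin added at the indicated concentrations, then incubated 96 h. MTS reagent added and absorbance read at 490 nm after 1 h. Synergy and antagonism assessed with Macsynergy analysis.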

[2] = target: Serine-protein kinase ATM (Homo sapiens, UniProt Q13315); assay: Inhibition of full-length ATM (unknown origin) using DPSVEPPLSQETFSDKKK peptide as substrate measured after 24 hrs in presence of [gamma-33P] ATP by microbeta liquid scintillation counting analysis
Procedure, shortened: (§1)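 Radiometric phosphate incorporation assay with full-length kinase (ATR and ATM made in-house; DNA-PK purchased) premixed with buffer and target peptide. Compound added in DMSO over a range of concentrations, final DMSO 7%. Started with [γ-33P]ATP at 25 °C. Stopped with phosphoric acid (final 100 mM) and ATP (final […]), captured on phosphocellulose, washed with 100 mM phosphoric acid, then scintillation counted. Dose-response fitting.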

[3] = Aqueous solubility of the compound in PBS incubated overnight by UPLC-MS analysis; type: physicochemical
Procedure, shortened: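 Compounds dissolved in DMSO (standard) or in DPBS (10 mM phosphate, 140 mM NaCl) to at most 200 µM. PBS samples sealed, shaken overnight at room temperature, then centrifuged 45 min at 4000 rpm, 22 °C. UV AUC from UPLC-MS compared with the DMSO standard: solubility = AUC(PBS)/AUC(standard) × [standard].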

[4] = target: T1, Serine/threonine-protein kinase ATR (Homo sapiens, UniProt Q13535); assay: Inhibition of ATR in human HCT116 cells assessed as reduction in histone H2AX phosphorylation by Hoechst staining-based immunofluorescence microscopic analysis; type: cell-based
[5] = target: T1, Serine/threonine-protein kinase ATR; assay: Inhibition of recombinant human full-length N-terminal Flag epitope-tagged ATR expressed in HEK293T cells using ASELPASQPQPFSAKKK peptide as substrate measured after 24 hrs in presence of [gamma-33P] ATP by microbeta liquid scintillation counting analysis; procedure, shortened: as §1
[6] = target: DNA-dependent protein kinase catalytic subunit (Homo sapiens, UniProt P78527); assay: Inhibition of purified recombinant human full-length DNA-PK using EPPLSQEAFADLWKKK peptide as substrate measured after 2 hrs in presence of [gamma-33P] ATP by microbeta liquid scintillation counting analysis; procedure, shortened: as §1
Homo sapiens [7] = organism: Homo sapiens; assay: Selectivity ratio of Ki for full-length ATM (unknown origin) to Ki for recombinant human full-length N-terminal Flag epitope-tagged ATR expressed in HEK293T cells; type: cell-based
Procedure, shortened: (§2)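 Ratio of Ki values from the radiometric [γ-33P]ATP phosphocellulose-capture assays with full-length kinases: ATM or DNA-PK Ki over ATR Ki.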

Homo sapiens [8] = organism: Homo sapiens; assay: Selectivity ratio of Ki for purified recombinant human full-length DNA-PK to Ki for recombinant human full-length N-terminal Flag epitope-tagged ATR expressed in HEK293T cells; procedure, shortened: as §2
[9] = target: Glycogen synthase kinase-3 beta (Homo sapiens, UniProt P49841); assay: Inhibition of human GSK3beta
[10] = Dissociation constant, pKa of compound; type: physicochemical
[11] = target: Voltage-gated inwardly rectifying potassium channel KCNH2 (Homo sapiens, UniProt Q12809); assay: Inhibition of human ERG
[12] = target: Dual specificity tyrosine-phosphorylation-regulated kinase 2 (Homo sapiens, UniProt Q92630); assay: ATP competitive inhibition of human DYRK2
[13] = target: Tyrosine-protein kinase JAK2 (Homo sapiens, UniProt O60674); assay: Inhibition of human JAK2
[14] = target: Mast/stem cell growth factor receptor Kit (Homo sapiens, UniProt P10721, D816H); assay: ATP competitive inhibition of human c-Kit D816H mutant
[15] = target: Tyrosine-protein kinase Mer (Homo sapiens, UniProt Q12866); assay: ATP competitive inhibition of human Mer
[16] = Half life in Sprague-Dawley rat at 10 mg/kg administered as iv infusion for 3 hrs; type: ADME, organism-based; settings: in vivo
Procedure, shortened: (§3)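 Male Sprague-Dawley rats (about 200-350 g), catheterized in jugular and femoral veins under isoflurane; n=3. IV infusion at 3.33 mg/kg/h for 3 h (nominal 10 mg/kg, as free base) in 5% Captisol:2.5% mannitol in water. Jugular blood drawn at 0-51 h, centrifuged 3,000 G, 10 min, 4 °C; plasma collected.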

[17] = target: Mitogen-activated protein kinase kinase kinase 9 (Homo sapiens, UniProt P80192); assay: ATP competitive inhibition of human MLK1
[18] = target: Tyrosine-protein kinase ABL1 (Homo sapiens, UniProt P00519, T315I); assay: ATP competitive inhibition of human ABL T315I mutant
[19] = target: Tyrosine-protein kinase SYK (Homo sapiens, UniProt P43405); assay: Inhibition of human SYK
[20] = target: Glycogen synthase kinase-3 alpha (Homo sapiens, UniProt P49840); assay: ATP competitive inhibition of human GSK3alpha
[21] = Permeability across apical to basolateral side in human Caco2 cells; type: ADME, cell-based; settings: Caco-2, read-out: permeability
[22] = Volume of distribution at steady state in Sprague-Dawley rat at 10 mg/kg administered as iv infusion for 3 hrs; type: ADME, organism-based; settings: in vivo, read-out: Vdss; procedure, shortened: as §3
[23] = target: Receptor-type tyrosine-protein kinase FLT3 (Homo sapiens, UniProt P36888, D835Y); assay: ATP competitive inhibition of human Flt3 D835Y mutant
[24] = target: Cytochrome P450 2D6, Homo sapiens (UniProt P10635); assay: Inhibition of CYP2D6 (unknown origin)
HCT-116 [25] = assay: Potentiation of cisplatin-induced antiproliferative activity against human HCT116 cells assessed as reduction in cell viability at < 50 nM measured after 96 hrs by MTS assay; type: functional, cell-based
Procedure, shortened: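 HCT116 cells plated and left to adhere overnight. Compound and cisplatin added the next day at set concentrations, then incubated 96 h. MTS reagent added; absorbance at 490 nm read after 1 h. Synergy and antagonism assessed by MacSynergy analysis.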

[26] = target: Vascular endothelial growth factor receptor 3 (Homo sapiens, UniProt P35916); assay: ATP competitive inhibition of human Flt4
[27] = target: Receptor-type tyrosine-protein kinase FLT3 (Homo sapiens, UniProt P36888); assay: Inhibition of human Flt3
Cytochrome P450 2C9 = Cytochrome P450 2C9 (Homo sapiens, UniProt P11712); assay: Inhibition of CYP2C9 (unknown origin); type: ADME

Sequence of Glycogen synthase kinase-3 beta (P49841 whole entry): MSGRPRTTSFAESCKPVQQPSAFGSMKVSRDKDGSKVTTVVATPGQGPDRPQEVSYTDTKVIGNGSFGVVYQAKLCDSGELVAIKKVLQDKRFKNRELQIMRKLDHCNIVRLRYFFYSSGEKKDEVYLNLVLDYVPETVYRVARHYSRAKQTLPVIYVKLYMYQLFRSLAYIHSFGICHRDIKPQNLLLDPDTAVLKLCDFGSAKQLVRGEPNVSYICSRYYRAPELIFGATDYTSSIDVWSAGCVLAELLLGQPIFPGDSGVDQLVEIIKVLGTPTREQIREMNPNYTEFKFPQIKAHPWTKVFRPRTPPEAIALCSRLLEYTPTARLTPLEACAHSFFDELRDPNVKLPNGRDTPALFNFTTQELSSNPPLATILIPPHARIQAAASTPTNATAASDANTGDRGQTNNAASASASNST
Sequence of DNA-dependent protein kinase catalytic subunit (P78527 whole entry): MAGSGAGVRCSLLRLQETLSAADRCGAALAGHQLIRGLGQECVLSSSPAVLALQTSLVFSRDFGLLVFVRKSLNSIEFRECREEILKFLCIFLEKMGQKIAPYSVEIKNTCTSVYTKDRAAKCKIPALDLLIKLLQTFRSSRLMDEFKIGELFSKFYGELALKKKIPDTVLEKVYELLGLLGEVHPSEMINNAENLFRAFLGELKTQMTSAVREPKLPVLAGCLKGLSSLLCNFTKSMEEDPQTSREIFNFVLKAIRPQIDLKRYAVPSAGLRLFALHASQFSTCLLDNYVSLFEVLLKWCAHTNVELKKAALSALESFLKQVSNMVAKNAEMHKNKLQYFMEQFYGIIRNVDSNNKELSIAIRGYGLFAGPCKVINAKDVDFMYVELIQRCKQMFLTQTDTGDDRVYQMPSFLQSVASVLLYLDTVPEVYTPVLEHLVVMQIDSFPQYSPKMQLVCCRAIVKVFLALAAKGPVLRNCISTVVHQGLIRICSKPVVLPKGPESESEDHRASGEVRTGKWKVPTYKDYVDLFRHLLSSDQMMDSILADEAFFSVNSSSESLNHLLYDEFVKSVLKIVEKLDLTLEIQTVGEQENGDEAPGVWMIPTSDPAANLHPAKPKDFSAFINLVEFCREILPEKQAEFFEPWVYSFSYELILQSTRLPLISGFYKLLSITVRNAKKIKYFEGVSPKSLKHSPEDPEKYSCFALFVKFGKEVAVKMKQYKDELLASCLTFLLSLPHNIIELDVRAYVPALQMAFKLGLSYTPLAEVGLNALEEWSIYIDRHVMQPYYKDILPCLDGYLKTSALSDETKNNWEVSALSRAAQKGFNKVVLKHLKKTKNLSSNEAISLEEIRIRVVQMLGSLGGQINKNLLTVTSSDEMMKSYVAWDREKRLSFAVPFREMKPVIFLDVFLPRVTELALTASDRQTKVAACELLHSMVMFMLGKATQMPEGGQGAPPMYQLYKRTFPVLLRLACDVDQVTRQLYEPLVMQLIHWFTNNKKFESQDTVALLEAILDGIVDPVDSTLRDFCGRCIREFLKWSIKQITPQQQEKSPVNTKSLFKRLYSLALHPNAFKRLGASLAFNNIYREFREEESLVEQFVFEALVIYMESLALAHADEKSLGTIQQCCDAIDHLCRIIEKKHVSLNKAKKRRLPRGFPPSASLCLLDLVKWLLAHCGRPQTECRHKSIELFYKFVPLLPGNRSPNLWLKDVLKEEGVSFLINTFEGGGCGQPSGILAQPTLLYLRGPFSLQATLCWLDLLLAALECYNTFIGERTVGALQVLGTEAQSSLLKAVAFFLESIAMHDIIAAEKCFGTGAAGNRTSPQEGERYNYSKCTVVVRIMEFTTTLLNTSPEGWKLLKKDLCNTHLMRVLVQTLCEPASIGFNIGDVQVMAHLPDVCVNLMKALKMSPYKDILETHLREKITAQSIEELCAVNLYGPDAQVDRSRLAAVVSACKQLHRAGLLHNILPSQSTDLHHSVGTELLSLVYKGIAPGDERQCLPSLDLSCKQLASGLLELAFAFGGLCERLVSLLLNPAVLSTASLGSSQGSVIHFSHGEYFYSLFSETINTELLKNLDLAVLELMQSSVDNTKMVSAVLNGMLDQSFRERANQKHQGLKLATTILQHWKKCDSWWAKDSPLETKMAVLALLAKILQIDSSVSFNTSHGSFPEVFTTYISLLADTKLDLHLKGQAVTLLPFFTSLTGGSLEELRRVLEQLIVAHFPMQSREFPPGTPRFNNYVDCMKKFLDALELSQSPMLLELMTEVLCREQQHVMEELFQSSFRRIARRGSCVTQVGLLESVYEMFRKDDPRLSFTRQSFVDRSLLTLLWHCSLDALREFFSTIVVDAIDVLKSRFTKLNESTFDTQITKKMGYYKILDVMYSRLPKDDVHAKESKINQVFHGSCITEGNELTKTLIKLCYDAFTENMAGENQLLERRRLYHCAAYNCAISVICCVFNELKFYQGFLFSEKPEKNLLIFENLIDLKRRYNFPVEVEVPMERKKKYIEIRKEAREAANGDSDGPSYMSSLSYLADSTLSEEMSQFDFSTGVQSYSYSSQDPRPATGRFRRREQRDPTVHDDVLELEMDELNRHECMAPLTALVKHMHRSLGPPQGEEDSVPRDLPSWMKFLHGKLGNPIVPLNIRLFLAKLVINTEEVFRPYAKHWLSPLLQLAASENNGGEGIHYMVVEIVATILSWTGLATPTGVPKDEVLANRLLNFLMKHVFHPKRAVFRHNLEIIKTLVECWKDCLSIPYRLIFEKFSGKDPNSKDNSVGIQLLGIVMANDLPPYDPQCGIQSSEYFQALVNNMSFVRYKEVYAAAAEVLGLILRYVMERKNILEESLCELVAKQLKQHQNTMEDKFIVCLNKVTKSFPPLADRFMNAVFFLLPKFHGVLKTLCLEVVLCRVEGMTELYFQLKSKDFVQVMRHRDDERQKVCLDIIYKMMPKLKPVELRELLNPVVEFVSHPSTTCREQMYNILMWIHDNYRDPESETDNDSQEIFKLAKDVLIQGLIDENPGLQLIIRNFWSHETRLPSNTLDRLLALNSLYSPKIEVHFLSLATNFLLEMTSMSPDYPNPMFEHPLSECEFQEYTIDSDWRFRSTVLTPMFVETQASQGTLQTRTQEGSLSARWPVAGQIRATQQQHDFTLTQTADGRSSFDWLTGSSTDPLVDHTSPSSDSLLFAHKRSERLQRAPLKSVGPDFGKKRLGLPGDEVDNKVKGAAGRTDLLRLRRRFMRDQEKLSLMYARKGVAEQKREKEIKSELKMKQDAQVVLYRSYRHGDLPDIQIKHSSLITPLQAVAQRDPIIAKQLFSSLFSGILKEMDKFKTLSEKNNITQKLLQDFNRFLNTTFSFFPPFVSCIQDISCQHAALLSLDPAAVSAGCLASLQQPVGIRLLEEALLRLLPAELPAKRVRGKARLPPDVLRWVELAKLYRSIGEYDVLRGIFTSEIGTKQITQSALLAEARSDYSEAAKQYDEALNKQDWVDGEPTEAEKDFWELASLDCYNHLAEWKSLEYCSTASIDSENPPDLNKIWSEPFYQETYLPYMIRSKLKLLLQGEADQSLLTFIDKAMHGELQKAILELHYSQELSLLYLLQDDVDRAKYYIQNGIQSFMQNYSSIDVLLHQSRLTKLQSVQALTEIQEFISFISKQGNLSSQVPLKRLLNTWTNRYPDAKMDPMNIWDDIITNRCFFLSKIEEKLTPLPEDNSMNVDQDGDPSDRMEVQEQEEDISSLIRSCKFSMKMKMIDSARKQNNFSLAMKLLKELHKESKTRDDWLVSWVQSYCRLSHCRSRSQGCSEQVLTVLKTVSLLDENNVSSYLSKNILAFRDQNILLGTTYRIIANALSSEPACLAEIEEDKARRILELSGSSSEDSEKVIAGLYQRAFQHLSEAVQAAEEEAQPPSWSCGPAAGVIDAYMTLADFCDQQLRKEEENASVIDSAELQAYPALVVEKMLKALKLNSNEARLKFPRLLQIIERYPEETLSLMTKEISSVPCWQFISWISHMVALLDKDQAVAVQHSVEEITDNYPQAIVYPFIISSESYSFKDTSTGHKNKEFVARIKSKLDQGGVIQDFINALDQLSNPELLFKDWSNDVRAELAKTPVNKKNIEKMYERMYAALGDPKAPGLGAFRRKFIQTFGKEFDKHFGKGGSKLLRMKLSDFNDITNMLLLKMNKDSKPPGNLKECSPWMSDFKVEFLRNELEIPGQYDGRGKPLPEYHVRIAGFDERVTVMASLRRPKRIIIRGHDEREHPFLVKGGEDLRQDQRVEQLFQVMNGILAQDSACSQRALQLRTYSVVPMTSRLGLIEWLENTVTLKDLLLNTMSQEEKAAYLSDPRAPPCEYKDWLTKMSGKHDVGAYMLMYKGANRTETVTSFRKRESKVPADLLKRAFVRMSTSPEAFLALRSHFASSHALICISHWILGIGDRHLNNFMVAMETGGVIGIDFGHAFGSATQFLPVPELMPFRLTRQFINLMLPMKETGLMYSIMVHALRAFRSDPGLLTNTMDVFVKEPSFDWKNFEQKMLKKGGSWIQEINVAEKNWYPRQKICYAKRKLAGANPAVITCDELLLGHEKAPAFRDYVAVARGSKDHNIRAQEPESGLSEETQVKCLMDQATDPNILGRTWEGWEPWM
Sequence of Cytochrome P450 2D6, Homo sapiens (P10635 whole entry, looked up): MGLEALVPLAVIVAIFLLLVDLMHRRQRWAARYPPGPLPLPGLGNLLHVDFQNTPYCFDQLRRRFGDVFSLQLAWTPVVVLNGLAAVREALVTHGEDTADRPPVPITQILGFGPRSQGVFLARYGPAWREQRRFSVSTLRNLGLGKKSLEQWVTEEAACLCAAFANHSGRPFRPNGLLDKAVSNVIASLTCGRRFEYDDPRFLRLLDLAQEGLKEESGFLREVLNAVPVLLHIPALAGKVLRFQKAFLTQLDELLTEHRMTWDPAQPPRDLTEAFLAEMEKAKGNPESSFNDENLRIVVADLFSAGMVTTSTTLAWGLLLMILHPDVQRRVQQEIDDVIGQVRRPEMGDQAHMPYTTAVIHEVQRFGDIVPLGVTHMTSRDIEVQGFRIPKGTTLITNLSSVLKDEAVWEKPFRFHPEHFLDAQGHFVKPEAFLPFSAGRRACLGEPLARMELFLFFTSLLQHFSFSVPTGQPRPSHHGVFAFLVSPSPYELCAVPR

SMILES | Ki [2] | solubility [3] | IC50 [4] | Ki [5] | Ki [6] | other results
CS(=O)(=O)c1ccc(-c2cnc(N)c(C(=O)Nc3ccccc3)n2)cc1 | – | – | – | – | – | Activity (HCT-116 [1]): Active
CNCc1ccc(-c2cc(-c3nc(-c4ccc(S(=O)(=O)C(C)C)cc4)cnc3N)on2)cc1Cl | 0.19 µM | 1.36 µM (≈ 0.677 µg/mL) | 0.13 µM | 0.0024 µM | > 4 µM | –
CC(C)S(=O)(=O)c1ccc(-c2cnc(N)c(C3CC(c4ccccc4)=NO3)n2)cc1 (racemic) | > 4 µM | – | > 2.5 µM | – | > 4 µM | –
CC(C)S(=O)(=O)c1ccc(-c2cnc(N)c(-c3nnc(-c4ccccc4)o3)n2)cc1 | > 10 µM | – | 0.41 µM | 0.001 µM | 8.9 µM | Ratio Ki (Homo sapiens [7]): > 1000; Ratio Ki (Homo sapiens [8]): > 1000; Ki [9]: 0.022 µM
CC(C)S(=O)(=O)c1ccc(-c2cnc(N)c(-c3cn(-c4ccccc4)nn3)n2)cc1 | 1.3 µM | – | > 2.5 µM | – | > 4 µM | –
CC(C)S(=O)(=O)c1ccc(-c2cnc(N)c(-c3cnc(-c4ccccc4)o3)n2)cc1 | > 10 µM | – | – | 0.021 µM | > 4 µM | –
CC(C)S(=O)(=O)c1ccc(-c2cnc(N)c(-c3cc(-c4ccc([C@@H](C)N)cc4)no3)n2)cc1 | 0.105 µM | 45.1 µM (≈ 20.9 µg/mL) | 0.13 µM | 0.00053 µM | 1.7 µM | –
CC(C)S(=O)(=O)c1ccc(-c2cnc(N)c(-c3nc(-c4ccccc4)no3)n2)cc1 | 1.35 µM | – | > 2.5 µM | 0.026 µM | > 1.6 µM | –
CC(C)S(=O)(=O)c1ccc(-c2cnc(N)c(-c3cc(-c4ccc([C@H](C)N)cc4)no3)n2)cc1 | 0.082 µM | 27.9 µM (≈ 12.9 µg/mL) | 0.3 µM | 0.00124 µM | 0.785 µM | –
CCNCc1ccc(-c2cc(-c3nc(-c4ccc(S(=O)(=O)C(C)C)cc4)cnc3N)on2)cc1 | 0.047 µM | 72 µM (≈ 34.4 µg/mL) | 0.076 µM | 0.00021 µM | 3.35 µM | –
CC(C)S(=O)(=O)c1ccc(-c2cnc(N)c(-c3cc(-c4ccccc4)on3)n2)cc1 | 1.3 µM | – | 0.8 µM | 0.002 µM | > 4 µM | Ki [9]: 0.53 µM
CC(C)S(=O)(=O)c1ccc(-c2cnc(N)c(-c3noc(-c4ccccc4)n3)n2)cc1 | 0.4 µM | – | 2.3 µM | 0.005 µM | 4 µM | –
CC(C)S(=O)(=O)c1ccc(-c2cnc(N)c(-c3cc(-c4ccccc4)no3)n2)cc1 | 1.4 µM | < 0.3 µM | 1.1 µM | 0.001 to 0.0013 µM | > 4 µM | Ratio Ki (Homo sapiens [7]): > 1000; Ratio Ki (Homo sapiens [8]): > 1000; Ki [9]: 0.65 µM
CC(C)S(=O)(=O)c1ccc(-c2cnc(N)c(-c3cc(-c4ccc(CNC5CCOCC5)cc4)no3)n2)cc1 | 0.189 µM | 0.8 µM (≈ 0.427 µg/mL) | – | – | > 4 µM | pKa [10]: 9.7
CNCc1ccc(-c2cc(-c3nc(-c4ccc(S(=O)(=O)C(C)C)cc4)cnc3N)on2)c(Cl)c1 | 0.093 µM | 4.4 µM (≈ 2.19 µg/mL) | 0.21 µM | 0.00075 µM | 2.61 µM | –
CC(C)S(=O)(=O)c1ccc(-c2cnc(N)c(C(=O)Nc3ccccc3)n2)cc1 | 4 µM | – | 1.03 µM | 0.004 µM | 2.8 µM | –
CNCc1ccc(-c2cc(-c3nc(-c4ccc(S(=O)(=O)C(C)C)cc4)cnc3N)on2)cc1 [BERZOSERTIB] | 0.044 µM | 52 µM (≈ 24.1 µg/mL) | – | – | > 4 µM | IC50 [11]: 3 µM; Ki [12]: 0.026 µM; Ki [13]: 0.15 µM; Ki [14]: 0.039 µM; Ki [15]: 0.03 µM; half-life [16]: 11.6 h; Ki [17]: 0.015 µM; pKa [10]: 8.2; Ki [18]: 0.059 µM; Ki [19]: 0.19 µM; Ki [20]: 0.033 µM; Papp A→B [21]: 7.2 ×10⁻⁶ cm/s; Vd [22]: 21 L/kg; Ki [23]: 0.018 µM; Ki [9]: 0.14 µM; IC50 [24]: > 30 µM; Activity (HCT-116 [25]): Active; Ki [26]: 0.008 µM; Ki [27]: 0.13 µM; IC50 (Cytochrome P450 2C9): > 30 µM
CC(C)S(=O)(=O)c1ccc(-c2cnc(N)c(-c3cc(-c4ccc(CN)cc4)no3)n2)cc1 | 0.115 µM | 12.5 µM (≈ 5.62 µg/mL) | > 25 µM | 0.00027 µM | > 4 µM | –
CC(C)S(=O)(=O)c1ccc(-c2cnc(N)c(-c3ncc(-c4ccccc4)o3)n2)cc1 | > 10 µM | – | > 2.5 µM | – | > 4 µM | –
CC(C)S(=O)(=O)c1ccc(-c2cnc(N)c(-c3nnc(-c4ccccc4)s3)n2)cc1 | > 4 µM | – | 1.7 µM | 0.001 µM | > 4 µM | Ratio Ki (Homo sapiens [7]): > 1000; Ratio Ki (Homo sapiens [8]): > 1000
